How the values were obtained:
[1] = biological target: Tyrosine-protein kinase Blk (Homo sapiens, UniProt P51451); assay: Inhibition of BLK (unknown origin)
[2] = biological target: Dual specificity protein kinase CLK3 (Homo sapiens, UniProt P49761); assay: Inhibition of CLK3 (unknown origin)
[3] = biological target: Tyrosine-protein kinase receptor TYRO3 (Homo sapiens, UniProt Q06418); assay: Inhibition of TYRO3 (unknown origin)
[4] = biological target: Ribosomal protein S6 kinase alpha-5 (Homo sapiens, UniProt O75582); assay: Inhibition of RPS6KA5 (unknown origin)
[5] = biological target: AMP-activated protein kinase (AMPK) alpha-1/beta-1/gamma-1 (Homo sapiens) (UniProt P54619+Q9Y478+Q13131); settings: dose 100.0 nM
[6] = biological target: Cyclin-dependent kinase 1/cyclin B1 (Homo sapiens, UniProt P06493); assay: Inhibition of CDK1/cyclin B (unknown origin); assay type: protein-complex assay
Sequence of Cyclin-dependent kinase 1/cyclin B1 (P06493 whole entry): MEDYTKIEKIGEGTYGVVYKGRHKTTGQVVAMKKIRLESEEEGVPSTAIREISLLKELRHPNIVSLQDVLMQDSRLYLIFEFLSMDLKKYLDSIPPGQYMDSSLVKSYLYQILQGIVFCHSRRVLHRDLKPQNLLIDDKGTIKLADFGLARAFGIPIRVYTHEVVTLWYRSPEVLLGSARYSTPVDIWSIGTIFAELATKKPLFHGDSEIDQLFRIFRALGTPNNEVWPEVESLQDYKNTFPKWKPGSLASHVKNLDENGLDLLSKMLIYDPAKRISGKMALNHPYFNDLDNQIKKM
Sequence of Cyclin-dependent kinase 1/cyclin B1 (P14635 whole entry, further chain): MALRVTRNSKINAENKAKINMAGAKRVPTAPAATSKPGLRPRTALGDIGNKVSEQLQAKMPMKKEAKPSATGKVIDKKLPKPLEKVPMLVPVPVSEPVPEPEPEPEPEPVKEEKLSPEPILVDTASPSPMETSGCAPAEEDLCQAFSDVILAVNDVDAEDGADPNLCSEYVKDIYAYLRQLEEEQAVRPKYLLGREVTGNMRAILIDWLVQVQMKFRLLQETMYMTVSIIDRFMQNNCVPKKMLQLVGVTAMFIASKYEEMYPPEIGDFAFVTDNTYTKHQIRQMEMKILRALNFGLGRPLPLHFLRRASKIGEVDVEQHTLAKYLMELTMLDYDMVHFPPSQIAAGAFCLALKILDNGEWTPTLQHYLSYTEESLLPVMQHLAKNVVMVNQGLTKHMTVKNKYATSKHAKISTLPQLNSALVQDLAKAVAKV

[7] = biological target: Dual specificity protein kinase CLK1 (Homo sapiens, UniProt P49759); assay: Inhibition of CLK1 (unknown origin)
[8] = biological target: Serine/threonine-protein kinase Nek2 (Homo sapiens, UniProt P51955); assay: Inhibition of NEK2 (unknown origin)
Sequence of Serine/threonine-protein kinase Nek2 (P51955 whole entry): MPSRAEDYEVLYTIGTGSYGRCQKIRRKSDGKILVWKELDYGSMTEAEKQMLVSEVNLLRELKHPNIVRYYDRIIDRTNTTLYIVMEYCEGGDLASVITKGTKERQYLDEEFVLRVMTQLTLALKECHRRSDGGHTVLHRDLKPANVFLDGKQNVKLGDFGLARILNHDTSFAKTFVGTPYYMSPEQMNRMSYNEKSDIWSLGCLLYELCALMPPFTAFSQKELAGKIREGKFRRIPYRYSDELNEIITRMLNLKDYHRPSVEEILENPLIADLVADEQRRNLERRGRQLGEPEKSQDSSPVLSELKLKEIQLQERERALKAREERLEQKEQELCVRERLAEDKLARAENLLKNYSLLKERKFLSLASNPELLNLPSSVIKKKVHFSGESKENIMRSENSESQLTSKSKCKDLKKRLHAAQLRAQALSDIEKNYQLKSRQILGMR

K562 = assay: Antiproliferative activity against human K562 cells measured after 72 hrs by Alamar blue staining based analysis; assay type: functional, cell-based; settings: K562, 72 h
Procedure, shortened: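 Cells were exposed for 72 h at 37 °C under 5% CO2 to compound made up as DMSO stock and diluted in culture medium. Proliferation was then read by Alamar Blue.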

[9] = biological target: Macrophage colony-stimulating factor 1 receptor (Homo sapiens, UniProt P07333); settings: dose 100.0 nM
SRSF protein kinase 2 = SRSF protein kinase 2 (Homo sapiens, UniProt P78362); assay: Inhibition of SRPK2 (unknown origin)
[10] = biological target: Tyrosine-protein kinase Srms (Homo sapiens, UniProt Q9H3Y6); assay: Inhibition of SRMS (unknown origin)
SRSF protein kinase 3 = SRSF protein kinase 3 (Homo sapiens, UniProt Q9UPE1); assay: Inhibition of STK23 (unknown origin)
[11] = biological target: Proto-oncogene tyrosine-protein kinase ROS (Homo sapiens, UniProt P08922); assay: Inhibition of ROS1 (unknown origin)
[12] = biological target: Leukocyte tyrosine kinase receptor (Homo sapiens, UniProt P29376); assay: Inhibition of LTK (unknown origin)
[13] = biological target: Ribosomal protein S6 kinase beta-1 (Homo sapiens, UniProt P23443); assay: Inhibition of RPS6KB1 (unknown origin)
Aurora kinase B = Aurora kinase B (Homo sapiens, UniProt Q96GD4); settings: dose 100.0 nM
Sequence of Aurora kinase B (Q96GD4 whole entry): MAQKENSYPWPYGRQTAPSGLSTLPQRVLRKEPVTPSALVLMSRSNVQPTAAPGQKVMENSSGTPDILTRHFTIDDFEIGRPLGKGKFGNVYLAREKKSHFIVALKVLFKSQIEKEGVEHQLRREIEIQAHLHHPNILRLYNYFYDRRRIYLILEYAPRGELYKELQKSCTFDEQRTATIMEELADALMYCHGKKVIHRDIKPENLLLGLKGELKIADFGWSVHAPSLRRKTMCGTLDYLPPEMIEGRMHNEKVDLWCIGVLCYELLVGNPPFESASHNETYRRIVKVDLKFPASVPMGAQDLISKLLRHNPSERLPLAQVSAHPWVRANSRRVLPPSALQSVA

[14] = biological target: Homeodomain-interacting protein kinase 4 (Homo sapiens) (UniProt Q8NE63); settings: dose 100.0 nM
Sequence of Homeodomain-interacting protein kinase 4 (Homo sapiens) (Q8NE63 whole entry): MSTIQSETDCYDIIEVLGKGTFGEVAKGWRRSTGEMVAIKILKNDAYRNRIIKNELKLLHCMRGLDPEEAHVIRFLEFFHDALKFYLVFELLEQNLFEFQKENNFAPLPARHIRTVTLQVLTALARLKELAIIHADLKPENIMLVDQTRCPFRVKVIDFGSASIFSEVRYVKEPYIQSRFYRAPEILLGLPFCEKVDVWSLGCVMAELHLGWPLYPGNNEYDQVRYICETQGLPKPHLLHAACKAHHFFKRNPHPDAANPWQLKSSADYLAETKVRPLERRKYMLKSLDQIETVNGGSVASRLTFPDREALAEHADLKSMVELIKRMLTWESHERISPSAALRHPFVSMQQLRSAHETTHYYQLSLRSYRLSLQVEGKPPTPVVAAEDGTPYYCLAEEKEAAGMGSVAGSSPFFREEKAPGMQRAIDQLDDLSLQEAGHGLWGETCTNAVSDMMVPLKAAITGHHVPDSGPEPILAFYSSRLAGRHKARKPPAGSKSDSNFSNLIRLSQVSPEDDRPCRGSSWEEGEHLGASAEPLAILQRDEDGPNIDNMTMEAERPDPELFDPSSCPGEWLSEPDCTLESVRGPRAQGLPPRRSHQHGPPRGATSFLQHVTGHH

[15] = biological target: Serine/threonine-protein kinase D2 (Homo sapiens) (UniProt Q9BZL6); settings: dose 100.0 nM
Sequence of Serine/threonine-protein kinase D2 (Homo sapiens) (Q9BZL6 whole entry): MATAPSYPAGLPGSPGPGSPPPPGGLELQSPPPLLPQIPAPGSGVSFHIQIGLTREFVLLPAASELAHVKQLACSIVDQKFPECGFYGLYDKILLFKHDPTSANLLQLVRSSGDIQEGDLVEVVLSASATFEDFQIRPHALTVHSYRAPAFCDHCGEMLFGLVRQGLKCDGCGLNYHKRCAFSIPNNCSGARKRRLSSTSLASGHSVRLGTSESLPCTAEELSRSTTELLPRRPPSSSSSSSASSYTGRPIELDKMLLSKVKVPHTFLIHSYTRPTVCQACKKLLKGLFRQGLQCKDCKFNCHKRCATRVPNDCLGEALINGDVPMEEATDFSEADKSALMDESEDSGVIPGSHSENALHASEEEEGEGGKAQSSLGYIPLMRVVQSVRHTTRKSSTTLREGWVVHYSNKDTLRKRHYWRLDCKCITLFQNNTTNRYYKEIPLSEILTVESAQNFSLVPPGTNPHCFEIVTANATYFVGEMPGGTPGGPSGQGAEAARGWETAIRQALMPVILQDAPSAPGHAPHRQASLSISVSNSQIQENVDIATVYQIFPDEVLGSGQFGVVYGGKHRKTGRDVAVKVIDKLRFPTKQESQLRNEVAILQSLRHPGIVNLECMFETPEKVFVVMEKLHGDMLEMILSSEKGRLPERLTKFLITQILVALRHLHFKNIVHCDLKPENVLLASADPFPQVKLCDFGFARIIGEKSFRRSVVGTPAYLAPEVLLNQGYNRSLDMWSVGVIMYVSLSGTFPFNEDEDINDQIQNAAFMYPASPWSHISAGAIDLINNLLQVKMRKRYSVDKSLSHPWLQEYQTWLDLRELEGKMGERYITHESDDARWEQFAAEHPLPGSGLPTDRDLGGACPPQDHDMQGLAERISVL

[16] = biological target: Vascular endothelial growth factor receptor 1 (Homo sapiens, UniProt P17948); assay: Inhibition of FLT1 (unknown origin)
[17] = biological target: Tyrosine-protein kinase SYK (Homo sapiens, UniProt P43405); settings: dose 100.0 nM
[18] = biological target: Mitogen-activated protein kinase 14 (Homo sapiens, UniProt Q16539); assay: Inhibition of MAPK14 (unknown origin)
[19] = biological target: Serine/threonine-protein kinase 26 (Homo sapiens, UniProt Q9P289); assay: Inhibition of MST4 (unknown origin)
[20] = biological target: Homeodomain-interacting protein kinase 1 (Homo sapiens, UniProt Q86Z02); assay: Inhibition of HIPK1 (unknown origin)
[21] = biological target: Inhibitor of nuclear factor kappa-B kinase subunit beta (Homo sapiens) (UniProt O14920); settings: dose 100.0 nM
Ephrin type-A receptor 2 = Ephrin type-A receptor 2 (Homo sapiens, UniProt P29317); assay: Inhibition of EPHA2 (unknown origin)
[22] = biological target: Mitogen-activated protein kinase 10 (Homo sapiens) (UniProt P53779); settings: dose 100.0 nM
[23] = biological target: Tyrosine-protein kinase Yes (Homo sapiens, UniProt P07947); assay: Inhibition of YES1 (unknown origin)
[24] = biological target: Fibroblast growth factor receptor 3 (Homo sapiens, UniProt P22607); assay: Inhibition of FGFR3 (unknown origin)
Sequence of Fibroblast growth factor receptor 3 (P22607 whole entry): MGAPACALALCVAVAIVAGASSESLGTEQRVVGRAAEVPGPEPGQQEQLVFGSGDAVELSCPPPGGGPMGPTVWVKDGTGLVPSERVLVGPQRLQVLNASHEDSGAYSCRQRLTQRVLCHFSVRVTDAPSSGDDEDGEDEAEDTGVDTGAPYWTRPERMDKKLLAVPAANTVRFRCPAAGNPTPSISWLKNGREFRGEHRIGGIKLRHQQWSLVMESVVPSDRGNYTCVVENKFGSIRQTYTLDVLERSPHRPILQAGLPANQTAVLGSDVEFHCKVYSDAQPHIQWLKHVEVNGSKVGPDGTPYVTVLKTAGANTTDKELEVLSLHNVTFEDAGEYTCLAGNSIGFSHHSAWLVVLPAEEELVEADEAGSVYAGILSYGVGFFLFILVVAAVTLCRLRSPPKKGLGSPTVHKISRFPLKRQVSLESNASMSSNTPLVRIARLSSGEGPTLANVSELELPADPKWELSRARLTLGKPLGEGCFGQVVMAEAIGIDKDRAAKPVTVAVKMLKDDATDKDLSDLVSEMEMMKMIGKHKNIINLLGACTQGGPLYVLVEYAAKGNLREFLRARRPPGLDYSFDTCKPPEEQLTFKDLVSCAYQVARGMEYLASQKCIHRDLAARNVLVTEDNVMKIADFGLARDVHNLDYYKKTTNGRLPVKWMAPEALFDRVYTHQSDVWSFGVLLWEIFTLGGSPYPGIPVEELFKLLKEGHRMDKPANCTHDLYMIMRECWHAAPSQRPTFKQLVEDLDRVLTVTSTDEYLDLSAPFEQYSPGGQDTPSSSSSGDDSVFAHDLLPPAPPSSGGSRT

[25] = biological target: Mitogen-activated protein kinase kinase kinase 8 (Homo sapiens, UniProt P41279); settings: dose 100.0 nM
Sequence of Mitogen-activated protein kinase kinase kinase 8 (P41279 whole entry): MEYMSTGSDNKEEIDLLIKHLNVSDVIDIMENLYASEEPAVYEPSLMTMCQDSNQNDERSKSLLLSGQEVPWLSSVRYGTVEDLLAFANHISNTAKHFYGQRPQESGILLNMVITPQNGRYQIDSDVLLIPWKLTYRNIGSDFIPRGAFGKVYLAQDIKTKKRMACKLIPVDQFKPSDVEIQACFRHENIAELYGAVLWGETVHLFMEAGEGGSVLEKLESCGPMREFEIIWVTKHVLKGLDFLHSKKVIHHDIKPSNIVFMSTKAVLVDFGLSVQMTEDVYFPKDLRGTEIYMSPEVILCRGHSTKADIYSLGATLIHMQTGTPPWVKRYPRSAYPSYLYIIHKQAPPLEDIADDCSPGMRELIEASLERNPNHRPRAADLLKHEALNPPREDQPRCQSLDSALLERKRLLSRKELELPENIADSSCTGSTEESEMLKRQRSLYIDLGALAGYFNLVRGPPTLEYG

[26] = system: RAF proto-oncogene serine/threonine-protein kinase (Homo sapiens), P04049 [Y340D]; settings: dose 100.0 nM
Sequence of RAF proto-oncogene serine/threonine-protein kinase (Homo sapiens), P04049 [Y340D] (P04049 whole entry Y340D): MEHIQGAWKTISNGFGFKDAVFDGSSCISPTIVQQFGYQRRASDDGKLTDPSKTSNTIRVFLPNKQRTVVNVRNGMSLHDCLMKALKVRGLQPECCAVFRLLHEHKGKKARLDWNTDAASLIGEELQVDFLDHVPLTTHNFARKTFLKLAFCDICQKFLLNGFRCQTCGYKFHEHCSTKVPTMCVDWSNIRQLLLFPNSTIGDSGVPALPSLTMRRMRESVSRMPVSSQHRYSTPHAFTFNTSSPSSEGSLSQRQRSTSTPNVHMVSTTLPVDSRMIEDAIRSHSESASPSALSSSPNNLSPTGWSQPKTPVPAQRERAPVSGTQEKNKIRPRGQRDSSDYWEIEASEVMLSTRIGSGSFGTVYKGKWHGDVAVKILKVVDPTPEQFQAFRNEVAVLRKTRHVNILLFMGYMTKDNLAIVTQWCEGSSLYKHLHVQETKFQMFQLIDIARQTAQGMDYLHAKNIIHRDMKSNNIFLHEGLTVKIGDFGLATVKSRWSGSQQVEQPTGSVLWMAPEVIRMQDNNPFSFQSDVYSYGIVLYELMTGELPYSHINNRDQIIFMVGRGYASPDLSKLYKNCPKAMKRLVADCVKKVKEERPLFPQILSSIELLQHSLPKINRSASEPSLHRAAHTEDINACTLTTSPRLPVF

[27] = biological target: Dual specificity protein kinase CLK2 (Homo sapiens, UniProt P49760); assay: Inhibition of CLK2 (unknown origin)
[28] = biological target: Mitogen-activated protein kinase 8 (Homo sapiens) (UniProt P45983); settings: dose 100.0 nM
[29] = biological target: Serine/threonine-protein kinase D3 (Homo sapiens) (UniProt O94806); settings: dose 100.0 nM
[30] = biological target: Serine/threonine-protein kinase B-raf (Homo sapiens, UniProt P15056); assay: Inhibition of BRAF (unknown origin)
[31] = biological target: High affinity nerve growth factor receptor (Homo sapiens, UniProt P04629); settings: dose 100.0 nM
[32] = biological target: Casein kinase II subunit alpha (Homo sapiens, UniProt P68400); assay: Inhibition of CSNK2A1 (unknown origin)
[33] = biological target: Tyrosine-protein kinase CSK (Homo sapiens, UniProt P41240); assay: Inhibition of CSK (unknown origin)
[34] = biological target: Serine/threonine-protein kinase PLK3 (Homo sapiens, UniProt Q9H4B4); assay: Inhibition of PLK3 (unknown origin)
[35] = biological target: Proto-oncogene tyrosine-protein kinase Src (Homo sapiens, UniProt P12931); assay: Inhibition of SRC (unknown origin)
[36] = biological target: Casein kinase I isoform gamma-1 (Homo sapiens, UniProt Q9HCP0); assay: Inhibition of CSNK1G1 (unknown origin)
[37] = biological target: Mitogen-activated protein kinase 9 (Homo sapiens) (UniProt P45984); settings: dose 100.0 nM
[38] = biological target: Casein kinase I isoform gamma-2 (Homo sapiens, UniProt P78368); assay: Inhibition of CSNK1G2 (unknown origin)

Question: Which IC50 [1] does the source give for `N#CCNC(=O)c1ccc(-c2ccnc(Nc3ccc(N4CCOCC4)cc3)n2)cc1` [MOMELOTINIB] here?
Answer: > 1000 nM

Question: What about the IC50 [2] of the same molecule?
Answer: > 1000 nM

Question: What about the IC50 [3] of the same molecule?
Answer: < 1000 nM

Question: What about the IC50 [4] of the same molecule?
Answer: > 1000 nM

Question: What about the inhibition [5] of the same molecule?
Answer: < 50%

Question: And the IC50 [6]?
Answer: < 1000 nM

Question: And the IC50 [7]?
Answer: < 1000 nM

Question: What about the IC50 [8] of the same molecule?
Answer: > 1000 nM

Question: What about the IC50 (K562) of the same molecule?
Answer: 58000 nM

Question: And the inhibition [9]?
Answer: < 50%

Question: What about the IC50 (SRSF protein kinase 2) of the same molecule?
Answer: > 1000 nM

Question: What about the IC50 [10] of the same molecule?
Answer: > 1000 nM

Question: And the IC50 (SRSF protein kinase 3)?
Answer: > 1000 nM

Question: What about the IC50 [11] of the same molecule?
Answer: < 1000 nM

Question: What about the IC50 [12] of the same molecule?
Answer: > 1000 nM

Question: And the IC50 [13]?
Answer: < 1000 nM

Question: What about the inhibition (Aurora kinase B) of the same molecule?
Answer: < 50%

Question: And the inhibition [14]?
Answer: < 50%

Question: What about the inhibition [15] of the same molecule?
Answer: < 50%

Question: And the IC50 [16]?
Answer: > 1000 nM

Question: What about the inhibition [17] of the same molecule?
Answer: < 50%

Question: And the IC50 [18]?
Answer: > 1000 nM

Question: What about the IC50 [19] of the same molecule?
Answer: < 1000 nM

Question: What about the IC50 [20] of the same molecule?
Answer: < 1000 nM

Question: What about the inhibition [21] of the same molecule?
Answer: < 50%

Question: And the IC50 (Ephrin type-A receptor 2)?
Answer: > 1000 nM

Question: And the inhibition [22]?
Answer: < 50%

Question: And the IC50 [23]?
Answer: > 1000 nM

Question: What about the IC50 [24] of the same molecule?
Answer: > 1000 nM

Question: And the inhibition [25]?
Answer: < 50%

Question: What about the inhibition [26] of the same molecule?
Answer: < 50%

Question: And the IC50 [27]?
Answer: > 1000 nM

Question: What about the inhibition [28] of the same molecule?
Answer: > 50%

Question: What about the inhibition [29] of the same molecule?
Answer: > 50%

Question: And the IC50 [30]?
Answer: < 1000 nM

Question: And the inhibition [31]?
Answer: < 50%

Question: And the IC50 [32]?
Answer: > 1000 nM

Question: And the IC50 [33]?
Answer: > 1000 nM

Question: What about the IC50 [34] of the same molecule?
Answer: < 1000 nM

Question: And the IC50 [35]?
Answer: > 1000 nM

Question: What about the IC50 [36] of the same molecule?
Answer: > 1000 nM

Question: What about the inhibition [37] of the same molecule?
Answer: < 50%

Question: And the IC50 [38]?
Answer: > 1000 nM

Reference: ChEMBL document CHEMBL5705885, “CYT387, a selective JAK1/JAK2 inhibitor: in vitro assessment of kinase selectivity and preclinical studies using cell lines and primary cells from polycythemia vera patients” (Leukemia, 2009)
